The structures appear in SMILES notation. Activity calls are given as the source filed them. The rule behind the calls is not given here.

Series [1] has as its system Trypanosoma cruzi. As to the kind of experiment: Inhibition of Trypanosoma cruzi recombinant trans-sialidase at 1 mM after 10 mins by MUNANA continuous fluorimetric assay. The method in brief: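 Recombinant His-tagged 70 kDa TcTS, truncated to drop the C-terminal repeats and keep the catalytic N-terminal domain. Enzyme and inhibitor were preincubated 10 min at 26 °C in phosphate buffer pH 7.4. MuNANA (assay concentration 0.1 mM) was then added, and released methylumbelliferone fluorescence was read after 10 min (ex 360, em 460 nm). Run in duplicate.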

Series [2] is described as follows: Cytotoxicity against mouse splenocytes after 24 hrs using propidium iodide staining by FACS analysis. The series is classed as cell-based. Particulars: splenocyte. The method in brief:
(§1)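 Spleen cells from C57BL/6 mice were mechanically dissociated and given red-cell lysis for 4 min in Tris-HCl pH 7.5/NH₄Cl. They were plated at 5 × 10⁵ cells/well with test compounds (maximum 0.25 mM for less soluble ones) for 24 h at 37 °C, 5% CO₂. 0.5% Tween 20 was the death control. Cells were stained with 10 µg/mL propidium iodide.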

The test system of series [3] is Trypanosoma cruzi. As to the kind of experiment: Inhibition of Trypanosoma cruzi recombinant trans-sialidase at 0.5 mM after 10 mins by MUNANA continuous fluorimetric assay. The method in brief: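 Same His-tagged truncated recombinant TcTS (catalytic N-terminal domain) in phosphate buffer pH 7.4. Samples were dissolved in water with 0.6% DMSO and tested at 0.5 mM. Preincubation was 10 min at 26 °C, then 0.1 mM MuNANA was added. Mu fluorescence was read at 10 min (ex 360, em 460 nm), in duplicate.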

Series [4] relates to Trypanosoma cruzi. In words: Antitrypanosomal activity against Trypanosoma cruzi Y at < 100 uM after 24 hrs. The series is classed as functional, organism-based. The method in brief:
(§2)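 Y-strain trypomastigotes from LLC-MK₂ cultures, 6.5 × 10⁶ parasites/ml in RPMI with 10% FBS. Exposure included 750, 500, 250 and 100 µM at 37 °C, 5% CO₂. Poorly water-soluble compounds needed 0.6% DMSO and were capped at 0.75 mM. Benznidazole was the reference drug. Viability was measured by counting motile forms after 24 h.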

Series [5] is described as follows: Cytotoxicity against mouse splenocytes at 50 to 100 uM after 24 hrs using propidium iodide staining by FACS analysis. The series is classed as cell-based. The following applies: splenocyte. The method in brief:
as §1

The subject of series [6] is Trypanosoma cruzi. In words: Antitrypanosomal activity against Trypanosoma cruzi Y at > 100 uM after 24 hrs. The series is classed as functional. The method in brief:
as §2

[7] abbreviates: in the assay text read “in the low 100s of uM range” for “at < 100 uM”.

In the case of `CO[C@@H]1O[C@H](Cn2cc(-c3ccccc3C(F)(F)F)nn2)[C@H](O)[C@H](O)[C@H]1O`, the inhibition with Trypanosoma cruzi [1] was found to be 11%.
Consider `CCC(O)c1cn([C@@H]2O[C@H](CO)[C@H](O)[C@H](O)[C@H]2O)nn1` (single isomer, unassigned), for which the inhibition in the series on Trypanosoma cruzi [1] is 13%.
Consider `CO[C@@H]1O[C@H](Cn2cc(-c3cccnc3)nn2)[C@H](O)[C@H](O)[C@H]1O`, for which the inhibition in the series on Trypanosoma cruzi [1] amounted to 20%.
As to `CC(=O)N[C@H]1[C@H]([C@H](O)[C@H](O)CO)OC(C(=O)O)=C[C@@H]1O`, the inhibition in the series with Trypanosoma cruzi [1] is 33%.
`OC[C@H]1O[C@@H](n2cc(CCc3ccccc3)nn2)[C@H](O)[C@@H](O)[C@H]1O`: the inhibition with Trypanosoma cruzi [1] stood at 16%. In addition, the Activity entry in series [2] is recorded as “Toxic”.
In the case of `O=C(O)CCCc1cn([C@@H]2O[C@H](CO)[C@H](O)[C@H](O)[C@H]2O)nn1`, in the series on Trypanosoma cruzi [1], the inhibition stood at 10%.
As for `OCCCCc1cn([C@@H]2O[C@H](CO)[C@H](O)[C@H](O)[C@H]2O)nn1`, the inhibition in the series on Trypanosoma cruzi [1] turned out to be 26%.
As to `OC[C@H]1O[C@@H](n2cc(-c3ccccc3Br)nn2)[C@H](O)[C@@H](O)[C@H]1O`, the inhibition in the series with Trypanosoma cruzi [1] amounted to 33%.
With `OC[C@H]1O[C@@H](n2cc(-c3ccc(C(F)(F)F)cc3)nn2)[C@H](O)[C@@H](O)[C@H]1O`, in the series with Trypanosoma cruzi [3], the inhibition was determined as 9%. In series [2], the Activity result is listed as “Toxic”.
`CO[C@@H]1O[C@H](Cn2cc(COCC3CO3)nn2)[C@H](O)[C@H](O)[C@H]1O` (mixture of isomers): the inhibition in the series on Trypanosoma cruzi [1] is 25%.
Consider `CO[C@@H]1O[C@H](Cn2cc(CN(C)Cc3ccccc3)nn2)[C@H](O)[C@H](O)[C@H]1O`, for which the inhibition with Trypanosoma cruzi [1] stood at 17%. The result in the series on Trypanosoma cruzi [4] was Active. Also, in series [2], the Activity entry was “Non-toxic”.
In the case of `Nc1ccc(-c2cn([C@@H]3O[C@H](CO)[C@H](O)[C@H](O)[C@H]3O)nn2)cc1`, the inhibition in the series on Trypanosoma cruzi [1] was 19%. In addition, the result in the series on Trypanosoma cruzi [4] (setting [7]) was Active. For the same molecule, the Activity entry in series [2] is recorded as “Non-toxic”.
As to `Cc1ncc(COP(=O)(O)O)c(C=O)c1O`, the inhibition in the series with Trypanosoma cruzi [1] is 65%.
Turning to `CO[C@@H]1O[C@H](Cn2cc(CCCCO)nn2)[C@H](O)[C@H](O)[C@H]1O`, the inhibition in the series on Trypanosoma cruzi [1] is 27%.
Regarding `CO[C@@H]1O[C@H](Cn2cc(-c3ccccc3Br)nn2)[C@H](O)[C@H](O)[C@H]1O`, in the series with Trypanosoma cruzi [1], the inhibition is 29%.
For the molecule `CO[C@@H]1O[C@H](Cn2cc(CCCO)nn2)[C@H](O)[C@H](O)[C@H]1O`, the inhibition in the series with Trypanosoma cruzi [1] worked out at 24%. Also, in series [2], the Activity entry is given as “Non-toxic”.
For `CO[C@@H]1O[C@H](Cn2cc(CC(C)O)nn2)[C@H](O)[C@H](O)[C@H]1O` (mixture of isomers), the inhibition with Trypanosoma cruzi [1] stood at 10%.
Same read-out and setting: then `COC(=O)c1cn([C@@H]2O[C@H](CO)[C@H](O)[C@H](O)[C@H]2O)nn1`, with 28%; and `O=C1c2ccccc2C(=O)N1Cc1cn([C@@H]2O[C@H](CO)[C@H](O)[C@H](O)[C@H]2O)nn1`, with 25%.
Consider `OC[C@H]1O[C@@H](n2cc(-c3ccc(Br)cc3)nn2)[C@H](O)[C@@H](O)[C@H]1O`, for which the inhibition entry in the series with Trypanosoma cruzi [3] was “inactive”. Also, the Activity is reported as 50% in series [5] and “Active” in series [2].
As to `CO[C@@H]1O[C@H](Cn2cc(CO)nn2)[C@H](O)[C@H](O)[C@H]1O`, in the series on Trypanosoma cruzi [1], the inhibition was 28%.
For `CO[C@@H]1O[C@H](Cn2cc(-c3ccccn3)nn2)[C@H](O)[C@H](O)[C@H]1O`, the inhibition with Trypanosoma cruzi [1] stood at 14%.
In the case of `OC[C@H]1O[C@@H](n2cc(-c3cccnc3)nn2)[C@H](O)[C@@H](O)[C@H]1O`, in the series with Trypanosoma cruzi [3], the inhibition worked out at 15%. Moreover, the Activity in series [5] is reported as 50%; in series [2] it was “Toxic”.
`CO[C@@H]1O[C@H](Cn2cc(-c3ccccc3N)nn2)[C@H](O)[C@H](O)[C@H]1O`: the inhibition with Trypanosoma cruzi [1] is 24%.
On to `OC[C@H]1O[C@@H](n2cc(Cc3ccccc3)nn2)[C@H](O)[C@@H](O)[C@H]1O`, for which, in the series on Trypanosoma cruzi [1], the inhibition amounted to 37%. Besides, the Activity in the series with Trypanosoma cruzi [6] is 50%; in series [5] it was 50%; in series [2], “Active”.
For the molecule `CO[C@@H]1O[C@H](Cn2cc(-c3ccc(N)cc3)nn2)[C@H](O)[C@H](O)[C@H]1O`, the inhibition with Trypanosoma cruzi [1] came to 34%.
On to `CO[C@@H]1O[C@H](Cn2cc(CN3C(=O)c4ccccc4C3=O)nn2)[C@H](O)[C@H](O)[C@H]1O`, for which, in the series with Trypanosoma cruzi [3], the inhibition was found to be 11%.
Turning to `CN(Cc1ccccc1)Cc1cn([C@@H]2O[C@H](CO)[C@H](O)[C@H](O)[C@H]2O)nn1`, the inhibition with Trypanosoma cruzi [1] stood at 22%.
As to `CO[C@@H]1O[C@H](Cn2cc(CCCC(=O)O)nn2)[C@H](O)[C@H](O)[C@H]1O`, the inhibition entry in the series on Trypanosoma cruzi [1] is “inactive”.
Consider `CO[C@@H]1O[C@H](Cn2cc(CCc3ccccc3)nn2)[C@H](O)[C@H](O)[C@H]1O`, for which the inhibition in the series with Trypanosoma cruzi [1] worked out at 14%.
For `OC[C@H]1O[C@@H](n2cc(-c3ccccc3C(F)(F)F)nn2)[C@H](O)[C@@H](O)[C@H]1O`, the inhibition in the series on Trypanosoma cruzi [1] stood at 14%.
Regarding `OC[C@H]1O[C@@H](n2cc(-c3ccccc3)nn2)[C@H](O)[C@@H](O)[C@H]1O`, the inhibition with Trypanosoma cruzi [1] is 15%.
Take `CCC(O)c1cn(C[C@H]2O[C@@H](OC)[C@H](O)[C@@H](O)[C@H]2O)nn1` (mixture of isomers): the inhibition in the series on Trypanosoma cruzi [1] worked out at 29%. Besides, the Activity entry in series [2] is recorded as “Non-toxic”.
Turning to `CC(O)Cc1cn([C@@H]2O[C@H](CO)[C@H](O)[C@H](O)[C@H]2O)nn1` (single isomer, unassigned), in the series with Trypanosoma cruzi [1], the inhibition came to 14%.
In the case of `CO[C@@H]1O[C@H](Cn2cc(-c3ccccc3)nn2)[C@H](O)[C@H](O)[C@H]1O`, the inhibition in the series with Trypanosoma cruzi [1] is 14%.
For `CO[C@@H]1O[C@H](Cn2cc(-c3cccc(C(F)(F)F)c3)nn2)[C@H](O)[C@H](O)[C@H]1O`, the inhibition in the series on Trypanosoma cruzi [1] was 3%.
For the molecule `OC[C@H]1O[C@@H](n2cc(-c3ccccn3)nn2)[C@H](O)[C@@H](O)[C@H]1O`, the inhibition with Trypanosoma cruzi [1] turned out to be 13%. Also, in series [2], the Activity entry is given as “Non-toxic”.
As to `OC[C@H]1O[C@@H](n2cc(COCC3CO3)nn2)[C@H](O)[C@@H](O)[C@H]1O` (mixture of isomers), in the series with Trypanosoma cruzi [1], the inhibition was determined as 27%. Further, the Activity result in series [2] is given as “Non-toxic”.
As for `CO[C@@H]1O[C@H](Cn2cc(-c3ccc(C(F)(F)F)cc3)nn2)[C@H](O)[C@H](O)[C@H]1O`, in the series with Trypanosoma cruzi [3], the inhibition came to 10%. Further, the result with Trypanosoma cruzi [4] (setting [7]) was Active. Besides, the Activity in series [5] is recorded as 50%; in series [2] it was “Toxic”.
With `OCCCc1cn([C@@H]2O[C@H](CO)[C@H](O)[C@H](O)[C@H]2O)nn1`, in the series on Trypanosoma cruzi [1], the inhibition was determined as 27%.
As to `Nc1ccccc1-c1cn([C@@H]2O[C@H](CO)[C@H](O)[C@H](O)[C@H]2O)nn1`, in the series with Trypanosoma cruzi [1], the inhibition came out at 30%. In addition, the Activity entry in series [2] was “Non-toxic”.
Turning to `CO[C@@H]1O[C@H](Cn2cc(Cc3ccccc3)nn2)[C@H](O)[C@H](O)[C@H]1O`, the inhibition in the series on Trypanosoma cruzi [1] is 29%.
For the molecule `CO[C@@H]1O[C@H](Cn2cc(-c3ccc(Br)cc3)nn2)[C@H](O)[C@H](O)[C@H]1O`, in the series on Trypanosoma cruzi [3], the inhibition amounted to 3%. Moreover, the Activity entry in series [2] is recorded as “Toxic”.
On to `COC(=O)c1cn(C[C@H]2O[C@@H](OC)[C@H](O)[C@@H](O)[C@H]2O)nn1`, for which the inhibition in the series with Trypanosoma cruzi [1] was determined as 30%.
With `OC[C@H]1O[C@@H](n2cc(-c3cccc(C(F)(F)F)c3)nn2)[C@H](O)[C@@H](O)[C@H]1O`, the inhibition in the series with Trypanosoma cruzi [1] was determined as 31%.
With `OCc1cn([C@@H]2O[C@H](CO)[C@H](O)[C@H](O)[C@H]2O)nn1`, the inhibition in the series with Trypanosoma cruzi [1] was determined as 11%.
